Screening results deposited in PubChem BioAssay by several laboratories.
T cruzi repl: T. cruzi replication inhibition. actives 1.4% (n = 300,000). T. cruzi beta-gal in NIH3T3, luminescence, 90 h. AID 1885. inhibition, % (no concentration beside the values);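 active = mean inhibition across valid replicates above about 55%, limit read from the data; inconclusive = mean below that limit but half or more replicates reach it; inactive = mean below it, under half of replicates reach it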;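 note: signal also drops with host cell toxicity which is not excluded here; 0% = plate median of DMSO wells and 100% = zero luminescence signal; higher percent means less beta-gal luminescence so fewer parasites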
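Assay system: NIH/3T3 host cells with β-galactosidase reporter T. cruzi; input: 5,000 host fibroblasts per well; compound: single 50 nL compound addition per well in DMSO; timing: ≥90 h infection period, 3 h prior cell attachment; measured by: GalScreen β-gal luminescence, detergent lysis, 60 min; evaluation: percent inhibition of parasite-derived β-gal signal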
aSyn 5UTR inh: 5' untranslated region of α-synuclein, MLPCN primary screen. AID 1813. actives 0.82% (n = 300,000). inhibition, % (tested at 7.5 µM). alpha-synuclein 5'UTR reporter, inhibitor activity; in the data active = inhibition above about 60%; inconclusive = no clear call, values can overlap the other calls;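 note: H4 neuroglioblastoma cells stably carrying SNCA 5'UTR luciferase fusion; 0% = DMSO wells and 100% = positive control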
SKKanGAS inh: blocks kanamycin growth of S. pyogenes SKKanGAS strain | BacTiter-Glo, 6 h | actives 1.3% (n = 300,000) | inhibition, % at 7.5 µM | AID 1662;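 active = mean replicate score, as percent of positive control median, at least 50; inconclusive = mean below 50 but one replicate at or above 50; inactive = mean and every replicate below 50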;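 note: strain carries kanamycin resistance gene driven by streptokinase promoter and grows in 40 µg/ml kanamycin; loss of luminescence reflects streptokinase promoter inhibition or plain growth inhibition; 0% = median of DMSO wells and 100% = positive control at its reference dose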
CSC inhib: blocks cancer stem cells. inhibition, % at 7.5 µM. cancer stem cell-like cells viability, luminescence. AID 2717. actives 1.1% (n = 300,000); in the data active = inhibition above about 75%; inconclusive = no clear call, values can overlap the other calls; tested in HMLE shEcad cells
Mdm2-MdmX inh: human Mdm2/MdmX binding inhibition | actives 3% (n = 330,000) | SaOS-2 split-luciferase Mdm2/MdmX complementation, luminescence | inhibition, % at 8 µM | O15151+Q00987;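 active = inhibition of at least 50% at 8 µM in the primary screen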
Target sequence (O15151 whole entry, looked up): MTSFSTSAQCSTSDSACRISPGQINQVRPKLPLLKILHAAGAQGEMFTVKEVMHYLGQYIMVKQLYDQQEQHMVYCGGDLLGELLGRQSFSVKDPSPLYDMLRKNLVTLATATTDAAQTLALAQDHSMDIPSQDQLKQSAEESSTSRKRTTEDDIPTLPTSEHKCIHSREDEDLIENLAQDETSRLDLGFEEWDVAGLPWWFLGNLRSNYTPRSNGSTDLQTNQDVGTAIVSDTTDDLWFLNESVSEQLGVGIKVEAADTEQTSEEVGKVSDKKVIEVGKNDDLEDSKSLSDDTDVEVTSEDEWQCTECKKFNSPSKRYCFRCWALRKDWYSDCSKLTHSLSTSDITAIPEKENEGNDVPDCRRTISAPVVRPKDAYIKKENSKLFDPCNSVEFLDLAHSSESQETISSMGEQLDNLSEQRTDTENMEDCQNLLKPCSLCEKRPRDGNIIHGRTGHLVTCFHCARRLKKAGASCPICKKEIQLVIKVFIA
Target sequence (Q00987 whole entry, looked up): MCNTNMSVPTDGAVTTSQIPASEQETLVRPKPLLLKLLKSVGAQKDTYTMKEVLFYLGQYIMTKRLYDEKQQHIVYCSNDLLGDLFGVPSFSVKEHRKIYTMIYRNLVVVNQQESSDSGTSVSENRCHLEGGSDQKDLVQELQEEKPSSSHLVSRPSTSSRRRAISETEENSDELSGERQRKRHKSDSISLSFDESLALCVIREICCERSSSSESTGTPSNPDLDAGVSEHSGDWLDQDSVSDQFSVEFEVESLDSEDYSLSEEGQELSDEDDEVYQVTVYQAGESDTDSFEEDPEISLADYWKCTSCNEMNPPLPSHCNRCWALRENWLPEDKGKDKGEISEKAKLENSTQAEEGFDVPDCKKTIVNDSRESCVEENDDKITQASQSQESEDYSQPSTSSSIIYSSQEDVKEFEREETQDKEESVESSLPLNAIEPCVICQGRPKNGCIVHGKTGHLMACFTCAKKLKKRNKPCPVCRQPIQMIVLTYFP
Mdm2-MdmX conf: confirmation of human Mdm2/MdmX interaction inhibitors; shares compounds with Mdm2-MdmX inh; Mdm2-MdmX binding, luminescent assay; inhibition, % at 8 µM; actives 55% (n = 10,000); in the data active = inhibition above about 40%
Full FLuc ctr: full-length luciferase inhibition in Mdm2/MdmX counter-screen. SaOS-2 full-length luciferase counterscreen, luminescence. actives 77% (n = 6,200). AID 504607. inhibition, % at 8 µM. shares compounds with Mdm2-MdmX inh;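 active = mean inhibition at 8 µM reaching about 37%, which flags the compound as non-specific, limit read from the data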;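 note: p53-null SaOS-2 cells with luciferase driven by a doxycycline-inducible promoter; compound on cells about two nights before reading with doxycycline added after day one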
* hit, by the source's call; ? = inconclusive; · = not tested or not shown; ! = a repeat was not active. In the library only some 5.4% were active in any assay of this set; here they are far more common.

SMILES | T cruzi repl | aSyn 5UTR inh | SKKanGAS inh | CSC inhib | Mdm2-MdmX inh | Mdm2-MdmX conf | Full FLuc ctr
CCC(C)NC(=O)c1ccc(NC(=O)CC2SC(N3CCCC3)=NC2=O)cc1 (stereo not given) | · | · | · | -1 | 27 | · | ·
Cc1ccc(C(=O)NCCN2C3=NC[C@@H](Cc4ccccc4)N3C[C@H]2Cc2ccc(O)cc2)cc1Br | 37 | -4 | 6 | 39 | 81* | 25 | ·
CN(c1cccc(NC(=O)CN(c2ccc(C34CC5CC(CC(C5)C3)C4)cc2)S(C)(=O)=O)c1)S(C)(=O)=O | 65* | 7 | 12 | 48 | 76* | 54* | 78*
COC(=O)Cc1[nH]n(-c2nc3ccccc3s2)c(=O)c1C(C)=Nc1ccc(C)cc1 | -16 | 98* | 44 | -5 | 56* | 56* | 32
NNC(=O)c1[nH]c2ccc(Cl)cc2c1-c1ccccc1 | 0 | 77* | 4 | 61 | 53* | 21 | ·
CC(=O)N/C(=N\c1nc(C)cc(C)n1)Nc1ccc2ccccc2c1 | 20 | -166 | 2 | 8 | 74* | 72* | 62*
O=C(NC1CCCCC1)C(=S)NC1CCCCC1 | 21 | -106 | 4 | -4 | -72 | · | ·
COc1cc2nc(N3CCN(C(=O)c4ccco4)CC3)nc(N)c2cc1OC | 13 | 32 | 12 | -7 | 96* | 51*! | 57*
O=C(O)c1c2c(nc3ccccc13)/C(=C/c1ccc(OC(F)F)cc1)CCC2 | -13 | -44 | -4 | -9 | -9 | · | ·
O=C(NC1CCCCC1)C1CCCN(S(=O)(=O)c2ccc(F)cc2)C1 (stereo not given) | 11 | 7 | 2 | 0 | 11 | · | ·
CC1=CC(C)(C)N(S(=O)(=O)c2ccc(C)cc2)c2ccccc21 | -6 | 41 | 2 | · | 64* | 64* | 88*
CC[C@@]1(c2ccccc2)C(=O)N(C(=O)OC)N1C(=O)OC | 7 | -28 | 2 | 13 | 19 | · | ·
COc1ccc(-c2nc(C#N)c(N3CCC(C)CC3)o2)cc1 | 7 | -20 | 5 | 5 | 7 | · | ·
CCCCCc1ccc(OCCCC[n+]2ccc(C)cc2)c(CCCCC)c1 | · | · | -15 | 17 | 96* | 86* | 55*
CC(C)N(C(=O)[C@H]1C[C@H](CC(=O)NCCC2=CCCCC2)C(=O)N2CCc3c([nH]c4ccc(Cl)cc34)[C@]12C)C(C)C | · | · | · | · | 35 | · | ·
Cc1ccc2oc(=O)c3cc(C(=O)NCCCN4CCCCCC4)sc3c2c1 | 19 | -22 | 2 | -3 | 14 | · | ·
Cc1nc2sc(C(N)=O)c(N)c2c(C)c1CC(=O)c1ccccc1 | -7 | -52 | 12 | -16 | 58* | 62* | 31
Cc1cc2cc(C#N)c(SCC(=O)Nc3nonc3C)nc2cc1C | 10 | -92 | -5 | · | 69* | 29 | ·
N=c1c2c(-c3ccccc3)c(-c3ccccc3)n(Cc3ccco3)c2ncn1CCCO | 65* | -30 | 3 | 14 | 61* | 38 | 59*
O=C(Nc1nc2ccccc2n1CCN1CCOCC1)c1cn(-c2ccccc2)nc1-c1ccccc1 | 66* | 83* | 85* | 57 | 51* | 22 | ·
COc1ccc2nc(N/C(N)=N/C(=S)Nc3c(C)cccc3C)nc(C)c2c1 | 37 | 33 | 51* | 18 | 57* | 41* | 68*
COc1ccc(Cl)cc1C(=O)NC(=S)Nc1nc(C)cc(C)n1 | -14 | 5 | 21 | -13 | 2 | · | ·
CCC(=O)Nc1ccc2c(c1)OCCO2 | -7 | -24 | -9 | -5 | -9 | · | ·
O=C(COC(=O)COc1cccc(C(F)(F)F)c1)NC(=O)NC1CCCCC1 | -14 | 16 | 7 | -7 | -13 | · | ·
CCOC(=O)N1CCC(NC(=O)c2ccc3c(c2)N=C(C)c2c(C)ccc(C)c2S3)CC1 | 20 | 37 | 9 | 54 | 68* | 64* | 89*
SMILES | T cruzi repl | aSyn 5UTR inh | SKKanGAS inh | CSC inhib | Mdm2-MdmX inh | Mdm2-MdmX conf | Full FLuc ctr
CC(C)(C)c1ccc(C(=O)Cn2cnnc2C#N)cc1 | 1 | -21 | -7 | -22 | -5 | · | ·
Cc1ccc2sc(N(CCCN(C)C)C(=O)c3nc4ccccc4s3)nc2c1C | 50 | 0 | 8 | -5 | 22 | · | ·
COc1ccc(OC)c(Nc2nc(NCc3ccco3)c3ccccc3n2)c1 | 49 | -18 | -2 | 13 | 36 | · | ·
O=C1NCN(c2ccccc2)C12CCN(CCCC(c1ccc(F)cc1)c1ccc(F)cc1)CC2 | 44 | 16 | 3 | 78* | 99* | 52* | 73*
CC1CCc2nc(N)c(C#N)c(-c3cccnc3)c2C1 (stereo not given) | -24 | 46 | -1 | 13 | 84* | 79* | 21
CN(C)NC(=S)Nc1cccc(C(F)(F)F)c1 | -27 | 6 | 1 | -9 | 16 | · | ·
COc1cc(NC(=O)c2ccccc2)c(OC)cc1NC(=O)CSc1[nH]c(=O)cc(C)c1C#N | -17 | -1 | 12 | 42 | 84* | 34 | ·
CN(C)CCCN(C(=O)c1ccc(S(=O)(=O)N2CCc3ccccc3C2)cc1)c1nc2ccc(F)cc2s1 | 25 | 99* | 18 | 91* | 97* | 26 | ·
Cc1sc(-c2c(C#N)c(N)nc3c2CCCCCC3)cc1[N+](=O)[O-] | 14 | 23 | 5 | -7 | 4 | · | ·
CC(C)(C)C(=O)O/N=C(\N)Cc1ccc(-c2csnn2)cc1 | -16 | 2 | 7 | 1 | 77* | 18 | ·
CSC1=NC(C)(C)C=C(/C=C/c2ccc(Cl)cc2)N1 | 10 | -96 | 3 | 18 | 54* | 10 | ·
O=C(CNC(=O)/C=C/c1ccco1)N=Nc1c(O)[nH]c2ccccc12 | -10 | 12 | -2 | -8 | 25 | · | ·
O=C(/C(=C/c1ccc(Cl)cc1)c1nc2ccccc2[nH]1)c1ccccc1 | 68* | -217 | 32 | 58 | 100* | 99* | 51*
COc1ccc(-c2nc(N)ncc2-c2ccccc2)c(O)c1 | 14 | 34 | 1 | -6 | 46 | · | ·
CCCCN(CC)CCNC(=O)c1cc2c(=O)[nH]c3ccc(C)cc3c2s1 | 38 | -26 | -4 | 5 | 83* | 47* | 68*
CC1(C)Cc2c(cnn2-c2ccc(F)cc2)C(NC(=O)CCN2CCCCC2=O)C1 (stereo not given) | -11 | -21 | -1 | 1 | 19 | · | ·
COc1ccccc1/C=C/C(=O)N1CCN(S(=O)(=O)c2cccs2)CC1 | · | · | · | -28 | 30 | · | ·
CCn1cc(C(=S)N2CCC(C(N)=O)CC2)c2ccccc21 | 0 | 13 | 8 | -7 | -12 | · | ·
COc1ccc(-n2nc3c(N4CCC(C(=O)NCc5ccco5)CC4)nnc(C)c3c2C)cc1 | 37 | 47 | 14 | 6 | 33 | · | ·
CN(c1cccc(Cl)c1)S(=O)(=O)c1cccc(C(=O)NCc2ccncc2)c1 | · | · | · | · | -4 | · | ·
COc1ccc(N2CCN(C(=O)c3ccc(CS(=O)Cc4ccc(C)cc4)o3)CC2)cc1 (stereo not given) | -20 | -20 | 4 | -4 | 10 | · | ·
O=C(Nc1cc([N+](=O)[O-])ccc1Cl)C1CC1 | -7 | 19 | 4 | -9 | 15 | · | ·
